In BindingDB's records for doi:10.1021/jm950700s (Schering-Plough Research Institute, 1997):

Key:
[1] = target: Potassium-transporting ATPase (Sus scrofa, UniProt P19156); assay: Inhibition of purified H+/K+ ATPase at pH 7.4 as released inorganic phosphate from ATP using hog stomach gastric membrane vesicles
In short: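 Gastric membrane vesicles from hog stomach were prepared by differential and zonal density gradient centrifugation. Activity was read as inorganic phosphate released from ATP at pH 7.4. Protein was measured by the Bradford method against a gammaglobulin standard.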

[2] = target: Potassium-transporting ATPase alpha chain 1/subunit beta (Oryctolagus cuniculus); assay: Inhibition of H+/K+ ATPase as reduced acid formation in rabbit gastric glands

Potassium-transporting ATPase, sequence (P19156 whole entry, looked up): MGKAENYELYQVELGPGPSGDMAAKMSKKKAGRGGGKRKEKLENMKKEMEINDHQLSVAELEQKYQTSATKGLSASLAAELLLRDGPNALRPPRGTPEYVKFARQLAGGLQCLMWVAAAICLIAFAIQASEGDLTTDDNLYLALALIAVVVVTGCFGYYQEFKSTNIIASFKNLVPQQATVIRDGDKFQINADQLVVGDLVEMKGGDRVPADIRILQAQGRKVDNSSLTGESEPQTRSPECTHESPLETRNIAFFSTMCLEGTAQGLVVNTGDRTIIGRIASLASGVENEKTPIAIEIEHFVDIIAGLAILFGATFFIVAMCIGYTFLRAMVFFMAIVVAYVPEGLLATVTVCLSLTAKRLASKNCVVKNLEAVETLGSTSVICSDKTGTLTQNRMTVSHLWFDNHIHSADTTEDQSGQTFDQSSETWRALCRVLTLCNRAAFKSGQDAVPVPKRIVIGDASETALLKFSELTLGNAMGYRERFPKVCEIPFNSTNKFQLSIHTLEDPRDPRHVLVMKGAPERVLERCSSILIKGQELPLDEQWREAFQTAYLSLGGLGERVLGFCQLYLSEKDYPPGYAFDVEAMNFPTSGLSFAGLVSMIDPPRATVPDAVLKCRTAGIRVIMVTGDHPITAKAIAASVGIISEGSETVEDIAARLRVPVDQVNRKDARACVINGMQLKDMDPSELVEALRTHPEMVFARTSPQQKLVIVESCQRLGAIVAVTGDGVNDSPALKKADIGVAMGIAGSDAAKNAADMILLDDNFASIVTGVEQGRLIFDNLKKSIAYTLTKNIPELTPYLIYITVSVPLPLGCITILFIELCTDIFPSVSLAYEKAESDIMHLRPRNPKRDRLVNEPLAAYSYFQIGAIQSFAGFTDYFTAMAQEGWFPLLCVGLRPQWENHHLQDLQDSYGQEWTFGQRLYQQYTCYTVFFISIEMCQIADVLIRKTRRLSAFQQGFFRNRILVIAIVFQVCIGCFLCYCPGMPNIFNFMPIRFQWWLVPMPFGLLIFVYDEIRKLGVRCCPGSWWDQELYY

SMILES	IC50 [1]	IC50 [2]
Cc1nc2c(OCc3ccccc3)nccn2c1N	178 µM	
Cc1nc2c(C/C=C/c3ccccc3)cccn2c1CC#N	206 µM	442 µM
